Here are results for seven compounds from ChEMBL document CHEMBL4622834, “Synthesis and antiproliferative activity of sulfonamide-based peptidomimetic calpain inhibitors” (Bioorg Med Chem, 2020).

Calls of active or inactive are those of the source. The calls are words filed in the database; no cut-off is given here. Where a SMILES comes first, the peptide text is derived from it. The star is where a group is joined. Cbz = O=C(OCc1ccccc1)*

One assay concerns A-375. The assay can be described thus: Antiproliferative activity against human A375 cells assessed as inhibition of cell growth after 48 hrs by sulforhodamine B colorimetric assay. The format is functional. As to conditions: A-375, 48 h. An outline of the steps: (§1)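 Melanoma cells in DMEM with 5% FBS, 1% penicillin/streptomycin, 0.05% insulin; 5000 cells/well in U-bottom wells. After 12 h medium changed and compound added at 8 concentrations for 48 h; Taxol positive control, cells plus medium as negative control. Fixed with 10% TCA, stained with 0.4% SRB in 1% acetic acid 30 min RT, dye released with 10 mM Tris base, A490. Triplicate, ±SEM.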

The next assay relates to B16-F1. The assay can be described thus: Antiproliferative activity against mouse B16-F1 cells assessed as inhibition of cell growth after 48 hrs by sulforhodamine B colorimetric assay. The class given is functional. The conditions noted are these: B16-F1, 48 h. In a few lines:
as §1
(In general: In SRB staining, fixed cells bind dye roughly in proportion to their protein.)

A further assay has as its system PC-3. The assay can be described thus: Antiproliferative activity against human PC3 cells assessed as inhibition of cell growth after 72 hrs by MTT assay. The format is functional. As to conditions: PC-3, 72 h. In a few lines: (§2)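 Cells seeded at 2,000–15,000/well, exposed to drug for 72 h at 37 °C, 5% CO2; untreated wells as negative control. MTT (5 mg/mL) added for the final 2–4 h; plates spun, formazan dissolved in DMSO, A595. Percent survival vs concentration fitted by nonlinear regression for IC50. Triplicate. PC3 grown in RPMI-1640, DU145 in EMEM, each with 10% FBS; DU145 tested at 1 and 2 µM.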

For assay [1], the target named is T1, Calpain-1 catalytic subunit (Sus scrofa, UniProt P35750).
T1 sequence (P35750 whole entry): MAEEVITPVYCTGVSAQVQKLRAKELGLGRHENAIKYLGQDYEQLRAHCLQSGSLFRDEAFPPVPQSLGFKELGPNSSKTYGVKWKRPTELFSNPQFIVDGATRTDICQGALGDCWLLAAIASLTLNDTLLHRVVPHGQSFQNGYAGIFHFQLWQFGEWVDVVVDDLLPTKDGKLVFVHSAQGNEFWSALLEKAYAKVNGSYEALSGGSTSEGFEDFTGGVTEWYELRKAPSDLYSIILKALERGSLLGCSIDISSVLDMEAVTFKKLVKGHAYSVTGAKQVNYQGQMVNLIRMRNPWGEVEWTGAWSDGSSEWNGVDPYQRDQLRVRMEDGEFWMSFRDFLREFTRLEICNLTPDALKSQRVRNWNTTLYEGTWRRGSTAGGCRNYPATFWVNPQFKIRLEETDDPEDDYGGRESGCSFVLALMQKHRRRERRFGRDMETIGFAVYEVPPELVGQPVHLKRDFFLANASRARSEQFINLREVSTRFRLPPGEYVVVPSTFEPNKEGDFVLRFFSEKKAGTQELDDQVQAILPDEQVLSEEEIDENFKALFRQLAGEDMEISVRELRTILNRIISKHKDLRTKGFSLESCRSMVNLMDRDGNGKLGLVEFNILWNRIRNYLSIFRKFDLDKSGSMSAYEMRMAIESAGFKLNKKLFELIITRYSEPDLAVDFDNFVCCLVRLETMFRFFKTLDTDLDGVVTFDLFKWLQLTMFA
The assay can be described thus: Inhibition of mu-calpain in porcine erythrocyte using Suc-Leu-Tyr-AMC as substrate by microtiter plate assay based Dixon plot analysis. An outline of the steps:
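Porcine erythrocyte µ-calpain (1 µg) in 50 mM Tris-HCl pH 7.4, 50 mM NaCl, 10 mM DTT, 1 mM EDTA, 1 mM EGTA, 5 mM CaCl2, with 0.2 mM or 1.0 mM Suc-Leu-Tyr-AMC and varying inhibitor in DMSO (2% total). Ki from Dixon plots of initial velocity (1/v vs inhibitor concentration), r above 0.95; no correction for slow binding or autolysis; mean of triplicates.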

Assay [2] relates to DU-145. The assay can be described thus: Antiinvasive activity against human DU145 cells assessed as inhibition of cell invasion after 48 hrs by matrigel cell invasion assay. The class given is functional, cell-based. In a few lines:
(§3)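 DU-145 cells (20,000) seeded in serum-free medium with 1% BSA in upper chamber, 37 °C for 24 h; lower chamber 10% FBS as chemoattractant. Upper medium then replaced with serum-free medium with or without compound at 1.0, 1.5 or 2.0 µM. After 48 h, non-invading cells swabbed off; invading cells fixed, stained, counted. Triplicate; expressed as percentage of untreated cells.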

Assay [3] deals with DU-145. The assay can be described thus: Antiproliferative activity against human DU145 cells assessed as inhibition of cell growth at 1 to 2 uM after 72 hrs by MTT assay. The format is functional, cell-based. An outline of the steps:
as §2
Background: Tetrazolium dyes change colour on reduction, which living cells bring about.

The subject of assay [4] is DU-145. The assay can be described thus: Antiinvasive activity against human DU145 cells assessed as inhibition of cell invasion at 2 uM after 48 hrs by matrigel cell invasion assay. The class given is functional. The conditions noted are these: DU-145, 48 h. An outline of the steps: as §3

One may read the GI50 as the concentration at which growth is held to half of that of the control. A word on the Ki: it is a dissociation constant, usually derived from enzyme kinetics or from competition with a known ligand. The low end stands for tighter binding, the high end for weaker binding. With `CC(C)C[C@@H](C=O)NC(=O)[C@@H](NS(=O)(=O)c1ccc(/C=C/c2ccccc2)cc1)C(C)C`, the GI50 in the assay with A-375 worked out at 9.4 µM; with B16-F1, 10.3 µM; in the assay with PC-3, 23 µM. This compound yielded an inhibition constant (Ki) in assay [1] of 0.014 µM.
Compound `CC(C)[C@H](NC(=O)OCc1ccccc1)C(=O)N[C@H](C=O)Cc1ccccc1` (Cbz-Val-Phe-aldehyde) gave a Ki in assay [1] of 0.01 µM. In other words, the double-digit nanomolar range.
Take `CC(C)C[C@H](NC(=O)[C@@H](NS(=O)(=O)c1ccc(/C=C/c2ccccc2)cc1)C(C)C)C(=O)C(N)=O`: the GI50 in the assay with A-375 stood at 16 µM; in the assay with B16-F1 it was 17.2 µM; in the assay on PC-3, 6.02 µM. This compound registered a Ki in assay [1] of 0.009 µM.
Consider `CC(C)C[C@@H](C=O)NC(=O)[C@@H]1CCCN1S(=O)(=O)c1ccc(/N=N/c2ccccc2)cc1`, for which the figures for the concentration for 50% growth inhibition (GI50) in the assay with A-375, with B16-F1 and in the assay with PC-3 were 4.1 µM, 13.6 µM and 5.6 µM, respectively. Moreover, in assay [1], the affinity corresponds to a Ki of 0.273 µM.
The term inhibition denotes how much of the control response was suppressed. As to `CC(C)C[C@H](NC(=O)[C@@H](NS(=O)(=O)c1ccc(/N=N/c2ccccc2)cc1)C(C)C)C(=O)C(N)=O`, the GI50 in the assay with A-375 stood at 22.2 µM; in the assay on B16-F1, 18.7 µM; in the assay on PC-3 it was 24.1 µM. Besides, in the assay with DU-145 [2], the inhibition entry is “Dose-dependent effect”. Besides, the result in the assay on DU-145 [3] was inactive. The inhibition at 2 µM in the assay with DU-145 [4] was 80%. Besides, the affinity in assay [1] corresponds to a Ki of 0.016 µM.
Consider `CC(C)C[C@@H](C=O)NC(=O)[C@@H](NS(=O)(=O)c1ccc(/N=N/c2ccccc2)cc1)C(C)C`, for which the figures for the GI50 in the assay on A-375, in the assay with B16-F1 and in the assay with PC-3 were 12.9 µM, 13.7 µM and 27.3 µM, respectively. The compound also gave a Ki in assay [1] of 0.018 µM.
Take `CC(=O)O[C@H]1C(=O)[C@@]2(C)[C@H]([C@H](OC(=O)c3ccccc3)[C@]3(O)C[C@H](OC(=O)[C@H](O)[C@@H](NC(=O)c4ccccc4)c4ccccc4)C(C)=C1C3(C)C)[C@]1(OC(C)=O)CO[C@@H]1C[C@@H]2O` [PACLITAXEL]: the 50% growth inhibitory concentration (GI50) amounted to 0.01 µM in the assay with A-375, 0.02 µM in the assay with B16-F1 and 0.03 µM in the assay on PC-3.
